Assay results as given in ChEMBL document CHEMBL5244270, “Selective Inhibitors of G2019S-LRRK2 Kinase Activity” (J Med Chem, 2020).

Experiments:
Homo sapiens [1] = species on record: Homo sapiens; assay: Selectivity ratio of IC50 for inhibition of N-terminal GST-fused human wild type LRRK2 to IC50 for inhibition of N-terminal GST-fused human […] mutant
How it was run: (§1)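 Purified truncated LRRK2, WT or G2019S, at 2 nM nominal was preincubated with inhibitor for 15 min. LRRKtide (0.4 μM) and ATP (25 μM) were then added for 1 h. The reaction was stopped with 10 mM EDTA plus 2 nM Tb-anti-pLRRKtide antibody, and TR-FRET was read. IC50 is the geometric mean of at least two independent experiments.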

[2] = target: T1, Leucine-rich repeat serine/threonine-protein kinase 2 (Homo sapiens, UniProt Q5S007); assay: Inhibition of human wild type LRRK2 expressed in HEK293 cells assessed as reduction in pSer935 phosphorylation incubated for 2 hrs by immunoblotting analysis; assay type: cell-based
T1 sequence (Q5S007 whole entry): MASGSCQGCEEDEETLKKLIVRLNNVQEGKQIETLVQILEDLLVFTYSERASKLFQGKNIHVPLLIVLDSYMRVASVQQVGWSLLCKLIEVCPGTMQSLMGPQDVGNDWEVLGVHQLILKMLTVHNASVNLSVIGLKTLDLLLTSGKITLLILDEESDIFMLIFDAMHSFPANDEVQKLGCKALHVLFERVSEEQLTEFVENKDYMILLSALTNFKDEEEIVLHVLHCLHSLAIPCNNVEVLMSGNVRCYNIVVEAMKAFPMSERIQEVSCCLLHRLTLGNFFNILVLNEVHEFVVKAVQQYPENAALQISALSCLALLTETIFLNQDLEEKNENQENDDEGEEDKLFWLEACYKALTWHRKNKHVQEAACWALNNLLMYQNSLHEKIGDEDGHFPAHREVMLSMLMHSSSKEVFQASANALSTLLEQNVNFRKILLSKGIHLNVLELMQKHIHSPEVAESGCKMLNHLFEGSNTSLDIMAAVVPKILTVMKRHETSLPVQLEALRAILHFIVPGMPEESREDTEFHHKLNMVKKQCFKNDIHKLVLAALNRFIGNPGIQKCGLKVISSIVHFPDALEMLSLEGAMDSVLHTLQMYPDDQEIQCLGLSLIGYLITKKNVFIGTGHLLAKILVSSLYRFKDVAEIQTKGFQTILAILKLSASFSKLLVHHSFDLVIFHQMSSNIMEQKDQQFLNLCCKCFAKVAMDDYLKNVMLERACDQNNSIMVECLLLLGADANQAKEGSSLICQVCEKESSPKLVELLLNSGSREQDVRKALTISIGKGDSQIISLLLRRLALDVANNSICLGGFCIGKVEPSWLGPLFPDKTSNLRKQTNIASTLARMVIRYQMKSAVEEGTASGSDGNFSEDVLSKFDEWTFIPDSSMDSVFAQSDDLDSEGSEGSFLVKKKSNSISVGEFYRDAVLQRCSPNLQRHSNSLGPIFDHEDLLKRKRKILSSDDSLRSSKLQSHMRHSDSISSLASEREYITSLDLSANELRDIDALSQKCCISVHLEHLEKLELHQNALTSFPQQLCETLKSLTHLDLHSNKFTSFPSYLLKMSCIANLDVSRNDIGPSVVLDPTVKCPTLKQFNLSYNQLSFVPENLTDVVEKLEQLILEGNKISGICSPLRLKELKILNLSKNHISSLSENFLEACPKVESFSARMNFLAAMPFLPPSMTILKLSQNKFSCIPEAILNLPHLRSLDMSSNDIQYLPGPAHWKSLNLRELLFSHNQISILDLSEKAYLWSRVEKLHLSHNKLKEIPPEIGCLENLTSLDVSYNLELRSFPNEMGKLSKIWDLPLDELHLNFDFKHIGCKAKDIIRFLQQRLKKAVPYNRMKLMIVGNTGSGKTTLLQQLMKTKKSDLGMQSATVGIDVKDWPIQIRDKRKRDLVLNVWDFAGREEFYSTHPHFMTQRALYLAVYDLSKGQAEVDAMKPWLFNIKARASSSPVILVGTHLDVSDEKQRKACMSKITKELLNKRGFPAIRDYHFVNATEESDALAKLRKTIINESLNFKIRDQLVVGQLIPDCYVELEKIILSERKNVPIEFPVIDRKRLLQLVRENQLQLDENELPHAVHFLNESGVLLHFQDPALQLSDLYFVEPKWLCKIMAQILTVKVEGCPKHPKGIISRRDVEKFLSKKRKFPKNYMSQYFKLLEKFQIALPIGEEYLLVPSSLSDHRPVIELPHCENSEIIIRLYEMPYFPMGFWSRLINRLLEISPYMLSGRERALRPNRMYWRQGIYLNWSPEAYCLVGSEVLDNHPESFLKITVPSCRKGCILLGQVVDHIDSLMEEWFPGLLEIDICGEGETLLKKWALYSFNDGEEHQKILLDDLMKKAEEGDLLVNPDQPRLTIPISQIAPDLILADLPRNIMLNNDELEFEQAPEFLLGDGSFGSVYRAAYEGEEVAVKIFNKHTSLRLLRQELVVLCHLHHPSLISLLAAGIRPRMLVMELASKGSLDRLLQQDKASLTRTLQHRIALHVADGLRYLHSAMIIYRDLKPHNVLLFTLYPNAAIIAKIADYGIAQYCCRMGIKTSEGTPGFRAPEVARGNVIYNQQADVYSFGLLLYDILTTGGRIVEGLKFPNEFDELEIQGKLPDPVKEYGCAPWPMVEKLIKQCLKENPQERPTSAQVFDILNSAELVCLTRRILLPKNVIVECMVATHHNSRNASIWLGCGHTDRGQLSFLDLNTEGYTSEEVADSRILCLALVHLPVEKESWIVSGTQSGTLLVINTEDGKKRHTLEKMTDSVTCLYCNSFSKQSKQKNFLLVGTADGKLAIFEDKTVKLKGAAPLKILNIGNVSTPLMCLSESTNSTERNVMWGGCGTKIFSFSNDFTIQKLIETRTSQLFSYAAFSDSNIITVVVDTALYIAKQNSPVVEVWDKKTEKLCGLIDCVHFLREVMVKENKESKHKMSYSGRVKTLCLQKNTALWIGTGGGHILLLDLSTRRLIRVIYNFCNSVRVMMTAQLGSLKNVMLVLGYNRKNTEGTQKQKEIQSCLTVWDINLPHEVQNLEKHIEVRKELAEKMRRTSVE
How it was run: (§2)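 HEK293 cells stably expressing WT or G2019S LRRK2 (100 000/well, EMEM with 1% FBS) were dosed about 24 h after plating, for 2 h. They were lysed in 1% SDS Tris buffer with protease and phosphatase inhibitors, and lysates were heated at 65 °C for 10 min. pThr73-Rab10, total Rab10, pS935 and total LRRK2 were quantified by immunoblot. IC50 is the geometric mean of at least two independent experiments.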

Homo sapiens [3] = species on record: Homo sapiens; assay: Selectivity ratio of IC50 for inhibition of human wild type LRRK2 expressed in HEK293 cells to IC50 for inhibition of human LRRK2 G2019S mutant expressed in HEK293; assay type: cell-based; how it was run: as §2
[4] = target: T1, Leucine-rich repeat serine/threonine-protein kinase 2; assay: Inhibition of human wild type LRRK2 expressed in HEK293 cells assessed as reduction in pS1292 phosphorylation incubated for 2 hrs by MSD analysis; assay type: cell-based
How it was run: (§3)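 HEK293 cells stably expressing WT or G2019S LRRK2 (30−50K/well, DMEM with 1% serum) were treated for 2 h at 37 °C and lysed with phosphatase inhibitors. LRRK2 was captured on anti-LRRK2-coated MSD plates overnight at 4 °C. Detection used rabbit anti-pS1292 (1:400) and Sulfo-Tag anti-rabbit, with an electrochemiluminescence read-out. IC50 is the geometric mean of at least two independent experiments.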

[5] = target: T2, Leucine-rich repeat serine/threonine-protein kinase 2 (Homo sapiens, UniProt Q5S007, G2019S); assay: Inhibition of human LRRK2 G2019S mutant expressed in HEK293 cells assessed as reduction in pSer935 phosphorylation incubated for 2 hrs by immunoblotting analysis; assay type: cell-based; how it was run: as §2
T2 sequence (Q5S007 whole entry G2019S, the tested form may be a part): as the sequence (Q5S007 whole entry) above, with G2019S counted along it

[6] = target: T2, Leucine-rich repeat serine/threonine-protein kinase 2; assay: Inhibition of N-terminal GST-fused human LRRK2 G2019S mutant using fluorescein-labeled LRRKtide as substrate preincubated for 15 mins followed by substrate addition and measured after 1 hr by TR-FRET assay; how it was run: as §1
[7] = target: T2, Leucine-rich repeat serine/threonine-protein kinase 2; assay: Inhibition of human LRRK2 G2019S mutant expressed in HEK293 cells assessed as reduction in pS1292 phosphorylation incubated for 2 hrs by MSD analysis; assay type: cell-based; how it was run: as §3
Homo sapiens [8] = species on record: Homo sapiens; assay: Selectivity ratio of IC50 for inhibition of human wild type LRRK2 expressed in HEK293 cells assessed as reduction in pS1292 phosphorylation to IC50 for inhibition of human LRRK2 G2019S mutant expressed in HEK293 cells assessed as reduction in pS1292 phosphorylation; assay type: cell-based; how it was run: as §3
Homo sapiens [9] = species on record: Homo sapiens; assay: Selectivity ratio of IC50 for inhibition of human wild type LRRK2 expressed in HEK293 cells assessed as reduction in pSer935 phosphorylation to IC50 for inhibition of human LRRK2 G2019S mutant expressed in HEK293 cells assessed as reduction in pSer935 phosphorylation; assay type: cell-based
How it was run: (§4)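 Stably transfected HEK293 cells expressing human WT or G2019S LRRK2 were seeded at 5K/well in DMEM with 1% serum on poly-D-lysine plates. Inhibitor in DMSO was added for 2 h at 37 °C. pS935 was detected by an HTRF kit. IC50 is the geometric mean of at least two independent experiments.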

[10] = target: T2, Leucine-rich repeat serine/threonine-protein kinase 2; assay: Inhibition of human LRRK2 G2019S mutant expressed in HEK293 cells assessed as reduction in pSer935 phosphorylation incubated for 2 hrs by HTRF analysis; assay type: cell-based; how it was run: as §4
Homo sapiens [11] = species on record: Homo sapiens; assay: Selectivity ratio of IC50 for inhibition human wild type LRRK2 expressed in human HEK293 assessed as Rab10 substrate phosphorylation at Threonine 73 residue to IC50 for inhibition of human LRRK2 G2019S mutant expressed in human HEK293 assessed as Rab10 substrate phosphorylation at Threonine 73 residue; how it was run: as §2
[12] = target: T1, Leucine-rich repeat serine/threonine-protein kinase 2; assay: Inhibition of N-terminal GST-fused human wild type LRRK2 using fluorescein-labeled LRRKtide as substrate preincubated for 15 mins followed by substrate addition and measured after 1 hr by TR-FRET assay; how it was run: as §1
[13] = target: T2, Leucine-rich repeat serine/threonine-protein kinase 2; assay: Inhibition human LRRK2 G2019S mutant expressed in human HEK293 assessed as Rab10 substrate phosphorylation at Threonine 73 residue incubated for 2 hrs by immunoblotting analysis; assay type: cell-based; how it was run: as §2
[14] = target: T1, Leucine-rich repeat serine/threonine-protein kinase 2; assay: Inhibition human wild type LRRK2 expressed in human HEK293 assessed as Rab10 substrate phosphorylation at Threonine 73 residue incubated for 2 hrs by immunoblotting analysis; assay type: cell-based; how it was run: as §2
[15] = target: T1, Leucine-rich repeat serine/threonine-protein kinase 2; assay: Inhibition of human wild type LRRK2 expressed in HEK293 cells assessed as reduction in pSer935 phosphorylation incubated for 2 hrs by HTRF analysis; assay type: cell-based; how it was run: as §4

| Ratio IC50 (Homo sapiens [1]) | IC50 [2] | IC50 [4] | IC50 [5] | IC50 [6] | IC50 [7] | IC50 [10] | Ratio IC50 (Homo sapiens [11]) | IC50 [12] | IC50 [13] | IC50 [14] | IC50 [15] | SMILES | Ratio IC50 (Homo sapiens [3]) | Ratio IC50 (Homo sapiens [8]) | Ratio IC50 (Homo sapiens [9]) |
| --- | --- | --- | --- | --- | --- | --- | --- | --- | --- | --- | --- | --- | --- | --- | --- |
| > 1.5 | 259 nM | 33.7 nM | 1.5 nM | < 0.2 nM | 1 nM | 1.1 nM | 101 | 0.3 nM | 4.7 nM | 473 nM | 145 nM | CC1=C(C(=O)Nc2ccc3[nH]nc(-c4ccnc(N5CCOCC5)c4)c3c2)C(C)(C)n2nnnc2N1C | 132 | 34 | 173 |
| 24 | 8740 nM | 380 nM | 106 nM | 0.82 nM | 19 nM | 46.1 nM | 71 | 20 nM | 137 nM | 9740 nM | 5220 nM | CC1=C(C(=O)Nc2ccc3[nH]nc(C)c3c2)[C@@H](C)n2nnnc2N1C | 113 | 20 | 82 |
| > 33 | 2090 nM | 117 nM | 2.5 nM | < 0.2 nM | 1.7 nM | 3.1 nM | 344 | 6.6 nM | 11.4 nM | 3920 nM | 1060 nM | CC1=C(C(=O)Nc2ccc3[nH]nc(-c4ccccc4)c3c2)C(C)(C)n2nnnc2N1C | 339 | 71 | 837 |
